Measured values taken from ChEMBL document CHEMBL3865830, “Multifunctional diamine AGE/ALE inhibitors with potential therapeutical properties against Alzheimer's disease” (Eur J Med Chem, 2016).
The source made the active and inactive calls. The calls are words filed in the database; no cut-off is given here.

System: not listed separately
Experiment: Reactive carbonyl species trapping activity of compound assessed as MGO adduct formation at 10 mM preincubated for 24 hrs with MGO measured after 24 hrs by LCMS analysis
Assay type: physicochemical
Conditions: 10000 µM

| Activity | Compound |
| --- | --- |
| 100% | Cl.Cl.NCC(N)CCC(=O)N1CCN(C(=O)c2cc(O)c(O)c(O)c2)CC1 (stereo not drawn) |
| 98% | Cl.Cl.NCC(N)CCC(=O)NCCCn1cccc(O)c1=O (stereo not drawn) |

System: not listed separately
Experiment: Reactive carbonyl species trapping activity of compound assessed as MGO adduct formation at 10 mM preincubated for 24 hrs with MGO measured after 15 mins by LCMS analysis
Assay type: physicochemical
Conditions: 0.25 h, 10000 µM

| Activity | Compound |
| --- | --- |
| 81% | Cl.Cl.NCC(N)CCC(=O)N1CCN(C(=O)c2cc(O)c(O)c(O)c2)CC1 (stereo not drawn) |
| 97% | Cl.Cl.NCC(N)CCC(=O)NCCCn1cccc(O)c1=O (stereo not drawn) |

System: not listed separately
Experiment: Reactive carbonyl species trapping activity of compound assessed as MDA adduct formation at 10 mM preincubated for 24 hrs with MDA measured after 1 hr by LCMS analysis
Assay type: physicochemical
Conditions: 10000 µM

| Activity | Compound |
| --- | --- |
| 68% | Cl.Cl.NCC(N)CCC(=O)N1CCN(C(=O)c2cc(O)c(O)c(O)c2)CC1 (stereo not drawn) |
| 81% | Cl.Cl.NCC(N)CCC(=O)NCCCn1cccc(O)c1=O (stereo not drawn) |

System: not listed separately
Experiment: Antioxidant activity assessed as inhibition of AAPH-induced peroxyl radical generation measured as trolox equivalent at 10 uM preincubated for 30 mins followed by AAPH addition measured evey 60 secs for 60 cycles by ORAC-FL assay
Assay type: functional
Conditions: in the assay text read “90 secs” for “60 secs”
Method in brief: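 Fluorescein (12 nM) preincubated with compound (1-20 µM) or Trolox standard (1-50 µM) in D-PBS, at least 30 min at 37 °C. Reaction started with AAPH (30 mM). Fluorescence (ex 485/em 520 nm) read every 90 s for 60 cycles. Net AUC is converted to Trolox equivalents via the Trolox calibration line. Values are reported at 10 µM, from at least three independent experiments in triplicate.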

| Compound | Activity (umolequiv/umol) |
| --- | --- |
| Cl.Cl.NCC(N)CCC(=O)N1CCN(C(=O)c2cc(O)c(O)c(O)c2)CC1 (stereo not drawn) | 0.89 |
| Cl.Cl.NCC(N)CCC(=O)NCCCn1cccc(O)c1=O (stereo not drawn) | 1.96 |

System: not listed separately
Experiment: Metal chelating activity of compound assessed as compound-Cu2+ complex formation at 200 uM after 10 mins in presence of CuSO4.5H2O by complexometric indicator murexide based UV-Vis spectrophotometric analysis
Assay type: physicochemical
Conditions: not given
Method in brief: (§1)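 Compound (0.02-2 mM) incubated with CuSO4 (120 µM) for 10 min at rt, in 10 mM hexamine/HCl with 10 mM KCl (pH 5.0), or in buffer/MeOH 75:25 for poorly soluble compounds. Murexide added, 1 min more. The A485/A520 ratio gives free Cu2+ from a CuSO4 calibration curve (0-125 µM). % chelation is taken by difference from the no-compound control; triplicates.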

| Activity | Compound |
| --- | --- |
| 52.75% | Cl.Cl.NCC(N)CCC(=O)N1CCN(C(=O)c2cc(O)c(O)c(O)c2)CC1 (stereo not drawn) |
| 55.83% | Cl.Cl.NCC(N)CCC(=O)NCCCn1cccc(O)c1=O (stereo not drawn) |

Organism: Rattus norvegicus
Experiment: Cytotoxicity against rat […] PC12 cells assessed as reduction in cell viability at 10 to 100 uM after 24 hrs by WST8-based CCK8 assay
Assay type: toxicity
Conditions: pc-12, 24 h
Method in brief: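 PC12 Adh cells (rat pheochromocytoma-derived) grown in F-12K with 2.5% FBS, 15% horse serum and pen/strep at 37 °C, 5% CO2. Seeded at 5×10^3 cells/well; treated at 80% confluency with 10 or 100 µM for 24 h. 10% DMSO served as positive cytotoxicity control. CCK-8 added for 1 h at 37 °C, absorbance read at 450 nm. Viability given as % of untreated cells; at least three experiments in triplicate.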

| Compound | Activity |
| --- | --- |
| Cl.Cl.NCC(N)CCC(=O)N1CCN(C(=O)c2cc(O)c(O)c(O)c2)CC1 (stereo not drawn) | Non-Toxic |
| Cl.Cl.NCC(N)CCC(=O)NCCCn1cccc(O)c1=O (stereo not drawn) | Non-Toxic |

System: PC-12
Experiment: Neuroprotective activity against MGO-induced apoptosis in rat PC12 cells assessed as reduction DNA fragmentation at 100 uM preincubated for 1 hr followed by MGO addition after 24 hrs by ELISA
Assay type: functional, cell-based
Conditions: not given
Method in brief: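 PC12 cells pretreated 1 h at 37 °C with compound (10 or 100 µM) in D-PBS, then exposed to MGO (2 mM) for 24 h. Lysates analysed by anti-histone/anti-DNA-peroxidase ELISA for cytoplasmic mono- and oligonucleosomes, with ABTS read-out at 405 nm. Cells without MGO were the control; MGO alone was the apoptosis standard.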

| Compound | Activity |
| --- | --- |
| Cl.Cl.NCC(N)CCC(=O)NCCCn1cccc(O)c1=O (stereo not drawn) | Active |

System: not listed separately
Experiment: Reactive carbonyl species trapping activity of compound assessed as MGO adduct formation at 10 mM preincubated for 24 hrs with MGO measured after 0.25 hrs by LCMS analysis
Assay type: physicochemical
Conditions: 10000 µM

| Activity | Compound |
| --- | --- |
| 81% | Cl.Cl.NCC(N)CCC(=O)N1CCN(C(=O)c2cc(O)c(O)c(O)c2)CC1 (stereo not drawn) |
| 97% | Cl.Cl.NCC(N)CCC(=O)NCCCn1cccc(O)c1=O (stereo not drawn) |

System: not listed separately
Experiment: Reactive carbonyl species trapping activity of compound assessed as MGO adduct formation at 10 mM preincubated for 24 hrs with MGO measured after 0.5 hrs by LCMS analysis
Assay type: physicochemical
Conditions: 10000 µM

| Activity | Compound |
| --- | --- |
| 85% | Cl.Cl.NCC(N)CCC(=O)N1CCN(C(=O)c2cc(O)c(O)c(O)c2)CC1 (stereo not drawn) |
| 98% | Cl.Cl.NCC(N)CCC(=O)NCCCn1cccc(O)c1=O (stereo not drawn) |

System: not listed separately
Experiment: Reactive carbonyl species trapping activity of compound assessed as MGO adduct formation at 10 mM preincubated for 24 hrs with MGO measured after 1 hr by LCMS analysis
Assay type: physicochemical
Conditions: 10000 µM

| Activity | Compound |
| --- | --- |
| 87% | Cl.Cl.NCC(N)CCC(=O)N1CCN(C(=O)c2cc(O)c(O)c(O)c2)CC1 (stereo not drawn) |
| 97% | Cl.Cl.NCC(N)CCC(=O)NCCCn1cccc(O)c1=O (stereo not drawn) |

System: not listed separately
Experiment: Reactive carbonyl species trapping activity of compound assessed as MGO adduct formation at 10 mM preincubated for 24 hrs with MGO measured after 5 hrs by LCMS analysis
Assay type: physicochemical
Conditions: 10000 µM

| Activity | Compound |
| --- | --- |
| 88% | Cl.Cl.NCC(N)CCC(=O)N1CCN(C(=O)c2cc(O)c(O)c(O)c2)CC1 (stereo not drawn) |
| 100% | Cl.Cl.NCC(N)CCC(=O)NCCCn1cccc(O)c1=O (stereo not drawn) |

System: not listed separately
Experiment: Reactive carbonyl species trapping activity of compound assessed as MDA adduct formation at 10 mM preincubated for 24 hrs with MDA measured after 0.25 hrs by LCMS analysis
Assay type: physicochemical
Conditions: 10000 µM

| Activity | Compound |
| --- | --- |
| 50% | Cl.Cl.NCC(N)CCC(=O)N1CCN(C(=O)c2cc(O)c(O)c(O)c2)CC1 (stereo not drawn) |
| 74% | Cl.Cl.NCC(N)CCC(=O)NCCCn1cccc(O)c1=O (stereo not drawn) |

System: not listed separately
Experiment: Reactive carbonyl species trapping activity of compound assessed as MDA adduct formation at 10 mM preincubated for 24 hrs with MDA measured after 0.5 hrs by LCMS analysis
Assay type: physicochemical
Conditions: 10000 µM

| Activity | Compound |
| --- | --- |
| 67% | Cl.Cl.NCC(N)CCC(=O)N1CCN(C(=O)c2cc(O)c(O)c(O)c2)CC1 (stereo not drawn) |
| 75% | Cl.Cl.NCC(N)CCC(=O)NCCCn1cccc(O)c1=O (stereo not drawn) |

System: not listed separately
Experiment: Reactive carbonyl species trapping activity of compound assessed as MDA adduct formation at 10 mM preincubated for 24 hrs with MDA measured after 5 hrs by LCMS analysis
Assay type: physicochemical
Conditions: 10000 µM

| Activity | Compound |
| --- | --- |
| 69% | Cl.Cl.NCC(N)CCC(=O)N1CCN(C(=O)c2cc(O)c(O)c(O)c2)CC1 (stereo not drawn) |
| 85% | Cl.Cl.NCC(N)CCC(=O)NCCCn1cccc(O)c1=O (stereo not drawn) |

System: not listed separately
Experiment: Reactive carbonyl species trapping activity of compound assessed as MDA adduct formation at 10 mM preincubated for 24 hrs with MDA measured after 24 hrs by LCMS analysis
Assay type: physicochemical
Conditions: 10000 µM

| Activity | Compound |
| --- | --- |
| 87% | Cl.Cl.NCC(N)CCC(=O)N1CCN(C(=O)c2cc(O)c(O)c(O)c2)CC1 (stereo not drawn) |
| 93% | Cl.Cl.NCC(N)CCC(=O)NCCCn1cccc(O)c1=O (stereo not drawn) |

System: not listed separately
Experiment: Metal chelating activity of compound assessed as compound-Cu2+ complex formation at 0.02 mM after 10 mins in presence of CuSO4.5H2O by complexometric indicator murexide based UV-Vis spectrophotometric analysis
Assay type: physicochemical
Conditions: 20 µM
Method in brief: as §1

| Activity | Compound |
| --- | --- |
| 5.71% | Cl.Cl.NCC(N)CCC(=O)N1CCN(C(=O)c2cc(O)c(O)c(O)c2)CC1 (stereo not drawn) |
| 11.11% | Cl.Cl.NCC(N)CCC(=O)NCCCn1cccc(O)c1=O (stereo not drawn) |

System: not listed separately
Experiment: Metal chelating activity of compound assessed as compound-Cu2+ complex formation at 0.05 mM after 10 mins in presence of CuSO4.5H2O by complexometric indicator murexide based UV-Vis spectrophotometric analysis
Assay type: physicochemical
Conditions: 50 µM
Method in brief: as §1

| Activity | Compound |
| --- | --- |
| 14% | Cl.Cl.NCC(N)CCC(=O)N1CCN(C(=O)c2cc(O)c(O)c(O)c2)CC1 (stereo not drawn) |
| 20.77% | Cl.Cl.NCC(N)CCC(=O)NCCCn1cccc(O)c1=O (stereo not drawn) |

System: not listed separately
Experiment: Metal chelating activity of compound assessed as compound-Cu2+ complex formation at 0.08 mM after 10 mins in presence of CuSO4.5H2O by complexometric indicator murexide based UV-Vis spectrophotometric analysis
Assay type: physicochemical
Conditions: 80 µM
Method in brief: as §1

| Activity | Compound |
| --- | --- |
| 22.88% | Cl.Cl.NCC(N)CCC(=O)N1CCN(C(=O)c2cc(O)c(O)c(O)c2)CC1 (stereo not drawn) |
| 37.47% | Cl.Cl.NCC(N)CCC(=O)NCCCn1cccc(O)c1=O (stereo not drawn) |

System: not listed separately
Experiment: Metal chelating activity of compound assessed as compound-Cu2+ complex formation at 0.1 mM after 10 mins in presence of CuSO4.5H2O by complexometric indicator murexide based UV-Vis spectrophotometric analysis
Assay type: physicochemical
Conditions: 100 µM
Method in brief: as §1

| Activity | Compound |
| --- | --- |
| 29.96% | Cl.Cl.NCC(N)CCC(=O)N1CCN(C(=O)c2cc(O)c(O)c(O)c2)CC1 (stereo not drawn) |
| 42.39% | Cl.Cl.NCC(N)CCC(=O)NCCCn1cccc(O)c1=O (stereo not drawn) |

System: not listed separately
Experiment: Metal chelating activity of compound assessed as compound-Cu2+ complex formation at 0.5 mM after 10 mins in presence of CuSO4.5H2O by complexometric indicator murexide based UV-Vis spectrophotometric analysis
Assay type: physicochemical
Conditions: 500 µM
Method in brief: as §1

| Activity | Compound |
| --- | --- |
| 74.33% | Cl.Cl.NCC(N)CCC(=O)N1CCN(C(=O)c2cc(O)c(O)c(O)c2)CC1 (stereo not drawn) |
| 71.22% | Cl.Cl.NCC(N)CCC(=O)NCCCn1cccc(O)c1=O (stereo not drawn) |

System: not listed separately
Experiment: Metal chelating activity of compound assessed as compound-Cu2+ complex formation at 1 mM after 10 mins in presence of CuSO4.5H2O by complexometric indicator murexide based UV-Vis spectrophotometric analysis
Assay type: physicochemical
Conditions: 1000 µM
Method in brief: as §1

| Activity | Compound |
| --- | --- |
| 78.48% | Cl.Cl.NCC(N)CCC(=O)N1CCN(C(=O)c2cc(O)c(O)c(O)c2)CC1 (stereo not drawn) |
| 74.89% | Cl.Cl.NCC(N)CCC(=O)NCCCn1cccc(O)c1=O (stereo not drawn) |

System: not listed separately
Experiment: Metal chelating activity of compound assessed as compound-Cu2+ complex formation at 2 mM after 10 mins in presence of CuSO4.5H2O by complexometric indicator murexide based UV-Vis spectrophotometric analysis
Assay type: physicochemical
Conditions: 2000 µM
Method in brief: as §1

| Activity | Compound |
| --- | --- |
| 76.14% | Cl.Cl.NCC(N)CCC(=O)N1CCN(C(=O)c2cc(O)c(O)c(O)c2)CC1 (stereo not drawn) |
| 74.74% | Cl.Cl.NCC(N)CCC(=O)NCCCn1cccc(O)c1=O (stereo not drawn) |
